# Experimental data published in ChEMBL document CHEMBL1140891, “Design, synthesis and biological evaluation of novel stilbene-based antitumor agents” (Bioorg Med Chem, 2009).
# The source made the active and inactive calls. No cut-off for these calls is given here.
# Experiments:
# [1] = Cytotoxicity against human UCI101 cells after 48 hrs by alamar blue assay; format: functional, cell-based; conditions: UCI101, 48 h
# Method in brief: (§1)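 MDA-MB231, MiaPaCa2 and SNU423 cells (ATCC) were grown in DMEM, and UCI-101 cells in IMDM. Both media had 10% FBS plus penicillin/streptomycin/glutamine, under 5% CO2. Cells were treated for 48 h at seven concentrations from 0 to 3.0. Alamar Blue was added at 1/10 volume and OD was read at 570 and 600 nm. % growth inhibition versus untreated cells used extinction-coefficient formula; IC50 from three experiments.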
# MDA-MB-231 = test: Cytotoxicity against human MDA-MB-231 cells after 48 hrs by alamar blue assay; format: functional, cell-based; conditions: MDA-MB-231, 48 h; method in brief: as §1
# MIA PaCa-2 = test: Cytotoxicity against human MIAPaCa2 cells after 48 hrs by alamar blue assay; format: functional, cell-based; conditions: MIA PaCa-2, 48 h; method in brief: as §1
# SNU-423 = test: Cytotoxicity against human SNU423 cells after 48 hrs by alamar blue assay; format: functional, cell-based; conditions: SNU-423, 48 h; method in brief: as §1
# [2] = Solubility in water; format: physicochemical
# HL-60 = test: Induction of apoptosis in human HL60 cells by flow cytometry; format: functional, cell-based
# [3] = Inhibition of tubulin without microtubule associated protein polymerization at 5 uM after 60 mins
Structure (SMILES),IC50 [1],IC50 (MDA-MB-231),IC50 (MIA PaCa-2),IC50 (SNU-423),solubility [2],IC50 (HL-60),Activity [3]
C=CCOc1cc(/C=C\c2ccc(OC)c(N)c2)cc(OC)c1,200 nM,–,–,–,–,–,–
COc1cc(/C=C\c2ccc(OC)c(N)c2)cc(OCC(=O)O)c1,> 10000 nM,–,–,–,–,–,–
COc1cc(/C=C\c2ccc(OC)c(N)c2)cc(OCCO)c1,150 nM,80 nM,180 nM,200 nM,–,–,–
COc1cc(/C=C\c2ccc(OC)c(N)c2)cc(OC)c1.O=C(O)C(=O)O,–,–,–,–,< 1000 µg/mL,–,–
COc1ccc(/C=C\c2ccc3[nH]ccc3c2)cc1N,5000 nM,–,–,–,–,–,–
COc1cc(/C=C\c2ccc(OC)c(O)c2)cc(OC)c1,30 nM,–,–,15 nM,–,30 nM,–
COc1cc(/C=C\c2ccc3cc[nH]c3c2)cc(OC)c1,250 nM,250 nM,200 nM,700 nM,–,–,–
COc1cc(/C=C\c2ccc(OC)c(N)c2)cc(OC)c1 [listing 1 of 2 here],–,–,–,–,–,–,Active
COc1ccc(/C=C\c2ccc3c(ccn3C)c2)cc1N,200 nM,–,–,–,< 1000 µg/mL,–,–
COc1ccc(/C=C\c2cc(OC)c(OC)c(OC)c2)cc1O [COMBRETASTATIN A4],2 nM,4 nM,8 nM,6 nM,–,–,–
COc1cc(/C=C\c2ccc(OC)c(N)c2)cc(OC)c1 [listing 2 of 2 here],–,–,–,–,< 1000 µg/mL,–,–
COc1cc(/C=C\c2ccc(OC)c(NC(=O)OCCN3CCOCC3)c2)cc(OC)c1 [listing 1 of 2 here],5000 nM,–,–,5000 nM,–,–,–
COc1cc(/C=C\c2ccc3[nH]cnc3c2)cc(OC)c1,260 nM,800 nM,800 nM,1000 nM,–,–,–
COc1cc(/C=C\c2ccc(OC)c(NC(=O)OCCN3CCOCC3)c2)cc(OC)c1 [listing 2 of 2 here],–,–,–,–,< 1000 µg/mL,–,–
COc1cc(/C=C\c2ccc(OC)c(N)c2)cc(OC)c1.Cl,30 nM,30 nM,40 nM,30 nM,6000 µg/mL,30 nM,–
COc1cc(/C=C\c2ccc(OC)c(NC(=O)OCCOCCOCCO)c2)cc(OC)c1,> 10000 nM,–,–,–,–,–,–
COc1cc2c(c(OC)c1OC)-c1ccc(OC)c(=O)cc1[C@@H](NC(C)=O)CC2 [COLCHICINE],30 nM,20 nM,25 nM,25 nM,–,–,Active
COc1cc(/C=C\c2ccc3[nH]ccc3c2)cc(OC)c1,250 nM,250 nM,200 nM,700 nM,–,–,–
CC[C@]1(O)C[C@H]2CN(CCc3c([nH]c4ccccc34)[C@@](C(=O)OC)(c3cc4c(cc3OC)N(C=O)[C@H]3[C@@](O)(C(=O)OC)[C@H](OC(C)=O)[C@]5(CC)C=CCN6CC[C@]43[C@@H]65)C2)C1 [VINCRISTINE],20 nM,15 nM,15 nM,10 nM,–,–,–
COc1cc(O)cc(/C=C\c2ccc(OC)c(N)c2)c1,800 nM,800 nM,700 nM,2000 nM,–,–,Active
COc1cc(/C=C\c2ccc3ccn(C)c3c2)cc(OC)c1,220 nM,–,–,–,–,–,–
COc1cc(/C=C\c2ccc(OC)c(N)c2)cc(OC(C)C)c1,100 nM,–,–,–,–,–,–
COc1cc(/C=C\c2ccc(OC)c(NC(=O)NCCN3CCOCC3)c2)cc(OC)c1,> 10000 nM,–,–,–,–,–,–
CCOc1cc(/C=C\c2ccc(OC)c(N)c2)cc(OC)c1,80 nM,–,–,–,–,–,Active
COc1cc(/C=C\c2ccc(OC)c(NC(=O)OCCN3CCOCC3)c2)cc(OC)c1.O=C(O)C(=O)O,–,–,–,–,5900 µg/mL,–,–
COc1cc(/C=C\c2ccc3c(ccn3C)c2)cc(OC)c1,40 nM,80 nM,80 nM,30 nM,< 1000 µg/mL,–,–
